An excerpt weighted towards active compounds, which were near 0.74% of everything screened.
HKDC1 inh: inhibitors of human hexokinase HKDC1 | Q2TB90 | recombinant HKDC1, G6PDH/diaphorase resazurin coupled fluorescence | inhibition, % at 20 µM | 0.16% of 340,000 active | AID 493160;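 active = inhibition above about 35% when tested at 20 µM, limit read from the data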;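 also: plate controls were DMSO wells with enzyme for no effect and DMSO wells lacking enzyme for full effect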
Target sequence (Q2TB90 whole entry, looked up): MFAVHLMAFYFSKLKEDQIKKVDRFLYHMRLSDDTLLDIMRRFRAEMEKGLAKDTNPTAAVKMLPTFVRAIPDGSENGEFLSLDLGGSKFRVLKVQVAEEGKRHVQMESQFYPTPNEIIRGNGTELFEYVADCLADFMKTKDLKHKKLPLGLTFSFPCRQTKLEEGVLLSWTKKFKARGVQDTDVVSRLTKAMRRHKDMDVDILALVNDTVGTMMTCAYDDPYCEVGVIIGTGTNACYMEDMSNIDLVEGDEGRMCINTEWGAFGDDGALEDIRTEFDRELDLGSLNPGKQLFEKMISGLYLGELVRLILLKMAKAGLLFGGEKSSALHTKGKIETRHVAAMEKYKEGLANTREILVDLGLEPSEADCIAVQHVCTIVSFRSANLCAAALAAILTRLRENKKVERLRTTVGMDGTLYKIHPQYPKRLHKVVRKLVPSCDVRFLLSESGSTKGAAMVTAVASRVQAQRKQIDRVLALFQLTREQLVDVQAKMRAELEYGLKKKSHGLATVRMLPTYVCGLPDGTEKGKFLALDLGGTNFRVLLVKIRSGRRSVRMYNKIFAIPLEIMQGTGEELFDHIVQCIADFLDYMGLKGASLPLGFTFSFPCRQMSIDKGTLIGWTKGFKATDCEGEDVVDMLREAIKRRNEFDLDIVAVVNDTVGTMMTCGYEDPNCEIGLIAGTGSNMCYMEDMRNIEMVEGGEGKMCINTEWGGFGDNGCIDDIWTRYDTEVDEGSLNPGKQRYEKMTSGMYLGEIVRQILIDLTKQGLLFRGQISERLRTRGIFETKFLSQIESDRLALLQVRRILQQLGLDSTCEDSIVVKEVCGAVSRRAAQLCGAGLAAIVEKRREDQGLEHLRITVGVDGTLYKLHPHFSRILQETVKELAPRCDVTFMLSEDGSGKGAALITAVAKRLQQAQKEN
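Test system: recombinant HKDC1 (HK5) hexokinase enzyme, produced in-house / Doses: 20 µM test compound, 1% DMSO / Timing: 90 min, room temperature / Detection: G6PDH/diaphorase-coupled fluorescence, 1 mM NADP, 100 µM resazurin, 525/613 nm / Control set: DMSO wells with and without enzyme mix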
Diaphorase act: counter-screen for diaphorase-based assays: diaphorase activators and chemical reducers; Diaphorase/resazurin coupled assay, resorufin fluorescence, 16 min; hits give high values; 1 = vehicle wells, 0 = NADH-free wells; activation factor at 20 µM; 0.005% of 190,000 active;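 active = diaphorase activity raised at least twofold by the compound at 20 µM; inactive = activation factor below 2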
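Assay system: Purified diaphorase enzyme from Clostridium kluyveri | Amount: Enzyme 0.07 U/mL final | Dosing: Compound 20 µM once, DMSO 1% | Timing: 16 min reaction at room temperature | Detection: Fluorescence, excitation 544 nm and emission 590 nm | Evaluation: Higher resorufin formation from activation or reduction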
G6PDH counter: counter-screen for G6PDH assay hits: L. mesenteroides G6PDH inhibition. 0.12% of 200,000 active. inhibition, % at 5 µM. Purified L. mesenteroides G6PDH, diaphorase/resazurin coupled fluorescence, 45 min; in the data active = inhibition above about 50%
Diaphorase inh: diaphorase inhibition or chemical oxidation counter-screen. diaphorase resazurin-to-resorufin fluorescence, NADH, 16 min; bacterial (C. kluyveri) enzyme, not human. inhibition, % at 20 µM. 0.69% of 190,000 active. AID 1217;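 active = primary screen inhibition at 20 µM above a set limit, cut at about 50% in these data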;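 also: plate controls were DMSO with full reaction for no effect and wells lacking NADH for full effect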
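Assay system – diaphorase enzyme from Clostridium kluyveri · Amount – diaphorase 0.14 U/mL (working solution) · Times – reaction incubation of 16 min at room temperature · Controls – No-NADH positive control and DMSO neutral control · Signal – resorufin fluorescence 544/590 nm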
Arbovirus inh: blocks arbovirus infection | arbovirus infection cell-based antiviral screen | inhibition, % at 10 µM | 0.37% of 200,000 active | AID 1251; in the data active = inhibition above about 30%
HKDC1 act conf2: confirmation of human HKDC1 activators | AID 504708 | recombinant HKDC1, G6PDH/diaphorase resazurin fluorescence; hits give low values | shares compounds with HKDC1 inh | inhibition, % at 20 µM | 14% of 740 active;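 active = inhibition at or below a set negative limit, negative inhibition meaning the enzyme was activated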
Numbers without * were called inactive; . = no result given.

SMILES	HKDC1 inh	Diaphorase act	G6PDH counter	Diaphorase inh	Arbovirus inh	HKDC1 act conf2
COc1ccc2c(c1)C(=NNC(=O)c1ccccn1)c1cc(OC)ccc1-2	42.4*	1	-13.9	4.7	3.5	-13.5
COCc1cc(C2C(C(=O)c3ccco3)=C(O)C(=O)N2CCOCCO)ccc1O (stereo not drawn)	35.4*	0.8	1.0	20.0	4.6	-40.1*
O=c1c(O[C@@H]2O[C@H](CO)C(O)C2O)c(-c2ccc(O)c(O)c2)oc2cc(O)cc(O)c12 (stereo partly drawn)	0.2	.	.	.	.	.
COc1ccc(NC(=O)CSc2ccc(-c3cccnc3)nn2)c(OC)c1	31.8	.	.	.	.	38.8
CN(C)CCCn1c2c3ccccc3ccc2c2oc(=O)c3ccccc3c21	16.0	.	.	.	.	.
COc1ccc2nc(NC(=O)C3CC(=O)N(c4ccccc4)C3)sc2c1 (stereo not drawn)	-3.9	.	.	.	.	.
CN(C)Cc1cc(O)c(CN(C)C)cc1O	47.4*	.	.	.	.	70.3
CC(NC(=O)c1sc2cc([N+](=O)[O-])ccc2c1Cl)C(C)(C)C (stereo not drawn)	-76.1	1	10.5	-3.7	5.3	-39.3*
NNc1nc(C(F)(F)F)nc2ccccc12	-9.2	0.9	1.2	7.5	3.8	.
Cc1cc(C2C(=O)c3ccccc3C2=O)c(C)c(C)c1C	-4.3	.	.	.	.	.
O=C(N/N=C/c1ccncc1)C1CC1(c1ccccc1)c1ccccc1 (stereo not drawn)	6.1	.	.	.	.	.
O=C(CCNC(=O)c1ccc([N+](=O)[O-])cc1)NCCC1=CCCCC1	35.0*	.	.	.	.	-26.0
O=c1/c(=C/c2ccccn2)sc2nc3ccccc3n12	-0.5	0.8	-7.1	15.4	-0.1	.
CC(=NNC(=S)Nc1cccc(Cl)c1)c1ccccn1	-46.4	.	.	.	.	-63.5*
CCOc1ccc(NS(=O)(=O)c2ccc(C(=O)NCCCN3CCCC3=O)cc2)cc1	-2.8	.	.	.	.	.
CN1CCN(Cc2c(O)ccc3cc(Br)ccc23)CC1	-0.6	0.6	5.7	36.3	20.2	.
Cc1ccc(N=c2ssnc2Cl)cc1	-50.8	0.8	-2.4	21.2	-33.4	-43.7*
O=C1C(Nc2ccc(O)cc2)=C/C(=N/S(=O)(=O)c2cccs2)c2ccccc21	59.8*	1.1	46.9	-11.6	-36.5	56.9
COc1ccc(-c2cc(N)n(CCC#N)n2)c(OC)c1	40.2*	0.9	3.0	8.1	0.5	-34.9
NNc1ncnc2sc3c(c12)CCC3	-102.3	1	1.1	2.1	1.7	-4.8
CN(C)Cc1cc(C(C)(C)C)cc(C(C)(C)C)c1O	-2.9	.	.	.	.	.
Cc1ccc(SSc2cc(C)ccc2N)c(N)c1	-44.3	.	.	.	.	-20.9
CCCC1=NN2C(=N)/C(=C\c3cc(C)n(Cc4ccccc4)c3C)C(=O)N=C2S1	3.8	.	.	.	.	.
O=S(=O)(c1ccc(NC(=S)NN=C(Cc2ccccc2)Cc2ccccc2)cc1)N1CCOCC1	-47.1	0.7	1.6	28.0	-15.8	-43.9*
Cn1nccc1C(=O)N1CCN(c2cccc(Cl)c2)CC1	38.7*	.	.	.	.	-28.9
SMILES	HKDC1 inh	Diaphorase act	G6PDH counter	Diaphorase inh	Arbovirus inh	HKDC1 act conf2
CCOC(=O)c1c(C)[nH]c(C2=NNC(=Nc3ccccc3)SC2)c1C	-305.8	0.9	-13.9	5.7	-12.0	-141.4*
O=C(Nc1ccc(N2CCCC2)cc1)c1cccc(-c2cc3ccccc3oc2=O)c1	-40.2	1.3	-21.4	-27.4	-9.4	-24.8*
Cc1oc(-c2ccc(Cl)cc2)cc1-c1nn2c(-c3ccco3)nnc2s1	.	0.7	3.6	32.1	.	.
NC1=C(Br)C(=O)c2ncccc2C1=O	37.9*	.	.	.	.	50.8
O/C=c1\ccc2cccc3nc(C(F)(F)F)nc1c23	40.4*	.	.	.	.	21.2
COc1ccc(S(=O)(=O)Nc2cc3c4c(c2)CC(=O)N4CCC3)cc1C	-3.9	.	.	.	.	.
CCN(CC)CCNc1cc(C)nc2c1C(=O)C(=O)C=C2N1CCCCC1	45.2*	.	51.0*	.	-38.7	57.9
CCOC(=O)c1c(C)[nH]c(C2=NNC(=Nc3ccc(OCC)cc3)SC2)c1C	-136.6	0.8	8.0	15.4	-12.0	-122.3*
Cc1ccc(C(=O)/C=C/c2cc(Br)cc(Br)c2O)o1	35.7*	.	.	.	.	8.7
O=C(N/N=C/c1ccccc1OC(=O)c1ccc2c(c1)OCO2)c1ccccc1	-48.1	0.8	-0.4	17.6	-23.9	-18.3
O=C(Nc1cccc(S(=O)(=O)N2CCOCC2)c1)c1cc(S(=O)(=O)N2CCOCC2)c(Cl)cc1Cl	-2.8	.	.	.	.	.
COc1ccc(/C=C/C(=O)NC(=S)NNC(=O)c2cccs2)cc1OC	-23.9	.	.	.	.	.
COc1ccc(-c2cc(-c3ccc(Cl)cc3)n[nH]2)c(O)c1	-4.9	.	.	.	.	.
S=C(NCc1ccccn1)NN=Cc1ccccn1	-44.1	.	.	.	.	-45.4*
COc1cc(/C=C/C(=O)c2ccc([N+](=O)[O-])o2)ccc1O	34.5	.	.	.	.	.
CCOC(=O)c1c(C)[nH]c(C2=NNC(=Nc3ccccc3OC)SC2)c1C	-164.6	0.9	-3.8	13.2	21.3	-86.4*
O=C(O)c1cccc(-c2ccc(/C=c3/sc4nc5ccccc5n4c3=O)o2)c1	47.9*	.	.	.	.	-7.7
CC(C)c1cc(C(=O)Nc2ccc3c(c2)OCO3)no1	-2.6	0.9	-18.1	11.1	-14.6	.
CSCCC(NC(=O)COc1ccccc1)C(=O)N1CC(C)OC(C)C1 (stereo not drawn)	-9.4	.	.	.	.	.
Cc1cc(C)nc(/N=c2/ssnc2Cl)c1	-136.6	0.7	5.9	25.4	-27.9	-84.2*
O=C(Nc1ncccn1)c1cc([N+](=O)[O-])cc([N+](=O)[O-])c1	-2.4	1	-10.9	0.7	1.6	.
CC(=NNC(=S)SCc1ccccc1)c1ccccn1	-46.5	.	.	.	.	-28.3*
CCOc1ccc(-n2c(C)cc(C(=O)CCl)c2C)cc1	34.5	0.9	-1.5	9.7	-21.0	28.5
Oc1ccc(/C=N/N2CCCCC2)c(O)c1O	-1.4	.	.	.	.	.
CC(=O)C1=C(c2ccccc2)N(C(C)=O)n2c(C)nnc2S1	-314.6	0.9	5.6	11.7	2.0	-125.2*
SMILES	HKDC1 inh	Diaphorase act	G6PDH counter	Diaphorase inh	Arbovirus inh	HKDC1 act conf2
O=C(COC(=O)/C=C/c1ccccc1Cl)NC(=O)NC1CCCC1	5.1	.	.	.	.	.
CC(C)C(C(=O)O)N1C(=O)/C(=C/C=C/c2ccco2)SC1=S (stereo not drawn)	50.5*	0.5	11.7	48.5	-4.9	19.0
COc1cc(N=c2ssnc2Cl)c(OC)cc1Cl	-45.7	0.6	9.8	36.5	-16.1	-56.9*
O=C(CCCn1c(=S)[nH]c2ccsc2c1=O)NCCc1ccccc1	-5.6	.	.	.	.	.
O=c1oc2ccccc2c(Nc2cc3ccccc3cc2O)c1[N+](=O)[O-]	10.7	0.5	45.0	45.8	-6.7	.
Cc1ccc(Cl)cc1NC1=C/C(=N\S(=O)(=O)c2cccs2)c2ccccc2C1=O	36.0*	0.7	53.5*	30.5	-33.8	35.5
Cc1cc(C)c2c(=N)c3ccccc3n(CCCCCCCCn3c4ccccc4c(=N)c4c(C)cc(C)nc43)c2n1	74.2*	.	.	.	.	23.4
Fc1ccccc1N1CCN(c2ncnc3nc[nH]c23)CC1	-6.3	.	.	.	.	.
Cc1ccc(-c2nc3cccnc3s2)cc1NS(=O)(=O)c1ccc2c(c1)OCCO2	-1.0	1	-11.3	4.6	-14.1	.

Screening data (PubChem BioAssay)
